Source: ChEMBL document CHEMBL5058577, “EUbOPEN Chemogenomics Library 2 (Multiplex)” (2022)

Test system: Fibroblast
Experiment: Multiplex assay against human fibroblast
Type: toxicity, cell-based
Outline: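 Live cells were stained at seeding with Hoechst33342, BioTracker Green Microtubule Cytoskeleton Dye, MitoTracker Red and Annexin V Alexa Fluor 680, then imaged on a CQ1 microscope at 37°C and 5% CO2 after compound addition. CellPathfinder machine-learning gating split cells into Hoechst high-intensity objects or normal cells. Normal cells were split into healthy, pyknosed or fragmented nuclei, and pyknosed cells into mitotic or apoptotic. Tubulin, mitochondrial-mass and membrane-permeability phenotypes are per cents of healthy-nucleus cells.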

[1] = 12 h, 1 µM, compound concentration 1 uM, replicate 1
[2] = 12 h, 1 µM, compound concentration 1 uM, replicate 2
[3] = 12 h, 10 µM, compound concentration 10 uM, replicate 1
[4] = 12 h, 10 µM, compound concentration 10 uM, replicate 2
[5] = 24 h, 1 µM, compound concentration 1 uM, replicate 1
[6] = 24 h, 1 µM, compound concentration 1 uM, replicate 2
[7] = 24 h, 10 µM, compound concentration 10 uM, replicate 1
[8] = 24 h, 10 µM, compound concentration 10 uM, replicate 2
[9] = 48 h, 1 µM, compound concentration 1 uM, replicate 1
[10] = 48 h, 1 µM, compound concentration 1 uM, replicate 2
[11] = 48 h, 10 µM, compound concentration 10 uM, replicate 1
[12] = 48 h, 10 µM, compound concentration 10 uM, replicate 2

Structure (SMILES): CC(C)C[C@H](CO)Nc1nc(S[C@@H](C)c2ccccc2)nc2nc(N)sc12 [AZD-8797]
- Population Apoptotic (%) [1]: 25%
- Population Fragmented Nuclei (%) [1]: 23%
- Population Healthy Nuclei (%) [1]: 62%
- Population Hoechst High Intensity Objects (%) [1]: 1%
- Population Membrane Permeable-Phenotype (%) [1]: 3%
- Population Mitochondria Different-Phenotype (%) [1]: 3%
- Population Mitotic Cells (%) [1]: 75%
- Population Normal (%) [1]: 98%
- Population Pyknosed Nuclei (%) [1]: 13%
- Population Tubulin-Different-Phenotype (%) [1]: 23%
- Total Cell Count [1]: 146
- Population Apoptotic (%) [2]: 31%
- Population Fragmented Nuclei (%) [2]: 22%
- Population Healthy Nuclei (%) [2]: 55%
- Population Hoechst High Intensity Objects (%) [2]: 4%
- Population Membrane Permeable-Phenotype (%) [2]: 16%
- Population Mitochondria Different-Phenotype (%) [2]: 6%
- Population Mitotic Cells (%) [2]: 68%
- Population Normal (%) [2]: 95%
- Population Pyknosed Nuclei (%) [2]: 21%
- Population Tubulin-Different-Phenotype (%) [2]: 46%
- Total Cell Count [2]: 92
- Population Apoptotic (%) [3]: 38%
- Population Fragmented Nuclei (%) [3]: 18%
- Population Healthy Nuclei (%) [3]: 64%
- Population Hoechst High Intensity Objects (%) [3]: 3%
- Population Membrane Permeable-Phenotype (%) [3]: 0%
- Population Mitochondria Different-Phenotype (%) [3]: 6%
- Population Mitotic Cells (%) [3]: 61%
- Population Normal (%) [3]: 96%
- Population Pyknosed Nuclei (%) [3]: 17%
- Population Tubulin-Different-Phenotype (%) [3]: 46%
- Total Cell Count [3]: 156
- Population Apoptotic (%) [4]: 36%
- Population Fragmented Nuclei (%) [4]: 36%
- Population Healthy Nuclei (%) [4]: 41%
- Population Hoechst High Intensity Objects (%) [4]: 5%
- Population Membrane Permeable-Phenotype (%) [4]: 10%
- Population Mitochondria Different-Phenotype (%) [4]: 27%
- Population Mitotic Cells (%) [4]: 64%
- Population Normal (%) [4]: 94%
- Population Pyknosed Nuclei (%) [4]: 21%
- Population Tubulin-Different-Phenotype (%) [4]: 66%
- Total Cell Count [4]: 122
- Population Apoptotic (%) [5]: 44%
- Population Fragmented Nuclei (%) [5]: 15%
- Population Healthy Nuclei (%) [5]: 69%
- Population Hoechst High Intensity Objects (%) [5]: 1%
- Population Membrane Permeable-Phenotype (%) [5]: 1%
- Population Mitochondria Different-Phenotype (%) [5]: 1%
- Population Mitotic Cells (%) [5]: 55%
- Population Normal (%) [5]: 98%
- Population Pyknosed Nuclei (%) [5]: 14%
- Population Tubulin-Different-Phenotype (%) [5]: 24%
- Total Cell Count [5]: 124
- Population Apoptotic (%) [6]: 31%
- Population Fragmented Nuclei (%) [6]: 29%
- Population Healthy Nuclei (%) [6]: 54%
- Population Hoechst High Intensity Objects (%) [6]: 0%
- Population Membrane Permeable-Phenotype (%) [6]: 17%
- Population Mitochondria Different-Phenotype (%) [6]: 3%
- Population Mitotic Cells (%) [6]: 68%
- Population Normal (%) [6]: 99%
- Population Pyknosed Nuclei (%) [6]: 15%
- Population Tubulin-Different-Phenotype (%) [6]: 46%
- Total Cell Count [6]: 103
- Population Apoptotic (%) [7]: 57%
- Population Fragmented Nuclei (%) [7]: 21%
- Population Healthy Nuclei (%) [7]: 66%
- Population Hoechst High Intensity Objects (%) [7]: 1%
- Population Membrane Permeable-Phenotype (%) [7]: 0%
- Population Mitochondria Different-Phenotype (%) [7]: 15%
- Population Mitotic Cells (%) [7]: 42%
- Population Normal (%) [7]: 98%
- Population Pyknosed Nuclei (%) [7]: 12%
- Population Tubulin-Different-Phenotype (%) [7]: 38%
- Total Cell Count [7]: 168
- Population Apoptotic (%) [8]: 33%
- Population Fragmented Nuclei (%) [8]: 42%
- Population Healthy Nuclei (%) [8]: 38%
- Population Hoechst High Intensity Objects (%) [8]: 2%
- Population Membrane Permeable-Phenotype (%) [8]: 8%
- Population Mitochondria Different-Phenotype (%) [8]: 25%
- Population Mitotic Cells (%) [8]: 66%
- Population Normal (%) [8]: 97%
- Population Pyknosed Nuclei (%) [8]: 19%
- Population Tubulin-Different-Phenotype (%) [8]: 85%
- Total Cell Count [8]: 126
- Population Apoptotic (%) [9]: 50%
- Population Fragmented Nuclei (%) [9]: 25%
- Population Healthy Nuclei (%) [9]: 60%
- Population Hoechst High Intensity Objects (%) [9]: 1%
- Population Membrane Permeable-Phenotype (%) [9]: 1%
- Population Mitochondria Different-Phenotype (%) [9]: 1%
- Population Mitotic Cells (%) [9]: 50%
- Population Normal (%) [9]: 98%
- Population Pyknosed Nuclei (%) [9]: 13%
- Population Tubulin-Different-Phenotype (%) [9]: 11%
- Total Cell Count [9]: 135
- Population Apoptotic (%) [10]: 47%
- Population Fragmented Nuclei (%) [10]: 30%
- Population Healthy Nuclei (%) [10]: 48%
- Population Hoechst High Intensity Objects (%) [10]: 4%
- Population Membrane Permeable-Phenotype (%) [10]: 4%
- Population Mitochondria Different-Phenotype (%) [10]: 4%
- Population Mitotic Cells (%) [10]: 52%
- Population Normal (%) [10]: 95%
- Population Pyknosed Nuclei (%) [10]: 20%
- Population Tubulin-Different-Phenotype (%) [10]: 54%
- Total Cell Count [10]: 95
- Population Apoptotic (%) [11]: 60%
- Population Fragmented Nuclei (%) [11]: 25%
- Population Healthy Nuclei (%) [11]: 65%
- Population Hoechst High Intensity Objects (%) [11]: 2%
- Population Membrane Permeable-Phenotype (%) [11]: 0%
- Population Mitochondria Different-Phenotype (%) [11]: 13%
- Population Mitotic Cells (%) [11]: 40%
- Population Normal (%) [11]: 97%
- Population Pyknosed Nuclei (%) [11]: 9%
- Population Tubulin-Different-Phenotype (%) [11]: 35%
- Total Cell Count [11]: 168
- Population Apoptotic (%) [12]: 35%
- Population Fragmented Nuclei (%) [12]: 45%
- Population Healthy Nuclei (%) [12]: 40%
- Population Hoechst High Intensity Objects (%) [12]: 1%
- Population Membrane Permeable-Phenotype (%) [12]: 12%
- Population Mitochondria Different-Phenotype (%) [12]: 18%
- Population Mitotic Cells (%) [12]: 64%
- Population Normal (%) [12]: 98%
- Population Pyknosed Nuclei (%) [12]: 14%
- Population Tubulin-Different-Phenotype (%) [12]: 89%
- Total Cell Count [12]: 121
